Results on one compound are retold here after PMC10693281 (International Journal of Nanomedicine, 2023).

Series [1] can be described thus: In-vitro drug release, dialysis bag diffusion method. In kind it is physicochemical. The conditions noted are these: PBS pH 7.4. In short, it runs like this: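 Dialysis bag (MW 12,500 Da, ~2.4 nm pores), pre-soaked 24 h in pH 7.4 PBS, filled with 2 mL drug-loaded lipid-carrier dispersion and sealed. Suspended in 100 mL pH 7.4 PBS at 37 ± 1°C under sink conditions, agitated at 100 rpm for 48 h.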

Series [2] in a line: Pharmacokinetic study, single i.v. injection. In kind it is in vivo, Wistar rats. The conditions noted are these: male, Wistar, rat, plasma, iv, 10 mg/kg.
The subject of series [3] is IL-2, IL-6, IL-1β, caspase-9. Kind of series: Proinflammatory cytokines and caspase-9 by ELISA. In kind it is in vivo, Wistar rats. The conditions noted are these: DEN-induced rats. An outline of the steps:
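IL-2, IL-6, IL-1β and caspase-9 were measured in hepatic tissue of DEN-induced HCC rats using commercial ELISA kits per manufacturer's instructions.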
For orientation: In an ELISA, binding on a coated surface is turned into a signal by an enzyme label.

Each structure is given as a SMILES string.

The compound `COc1cc2ncnc(Nc3ccc(F)c(Cl)c3)c2cc1OCCCN1CCOCC1` [Gefitinib] came in with a GF release in series [1] (48 hours) of 95.63 ± 4.04%. Also, in series [1] (within 4 hours), the GF released entry is “approximately 80%”. Also, in series [2], the AUC(0-inf) (usually total exposure, with the tail of the curve extrapolated) was determined as 41100 ± 13200 ng·h/mL; the AUC(0-t) (usually exposure summed from dosing to a finite time, without extrapolation to infinity) was found to be 33300 ± 9550 ng·h/mL; the concentration peaked (Cmax) at 7820 ± 1140 ng/mL; the mean residence time (MRT inf) (usually the average time that molecules of a dose stay in the body) is 12.2 ± 2 h. Further, the half-life (commonly the time needed for the level to fall by half in the phase considered) in series [2] is 7.66 ± 1.7 h. In addition, the “caspase 9 levels” value in series [3] is listed as “increased significantly”.
